≈ marks a conversion by molar mass, not a printed value. Calls of active or inactive are those of the source. The rule behind the calls is not given here.
Tests used:
Assay type in all cases: functional
Staphylococcus aureus [1] = experiment: Antibacterial activity against Staphylococcus aureus Newman after 18 hrs by two fold serial dilution method
In short: (§1)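 Strains were grown overnight at 37 °C in TSB without antibiotic, diluted 1000-fold, and grown 2–3 h to A600 0.6. They were then diluted 1:400 in fresh TSB. Compounds in DMSO were two-fold serially diluted to a final 0.39–50 and mixed with an equal volume of bacteria. A600 was read after 18 h. MIC is the lowest concentration inhibiting growth. Triplicate; vancomycin and tetracycline were positive controls.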

Escherichia coli = experiment: Antibacterial activity against Escherichia coli AB1157 at 50 ug/ml after 18 hrs by two fold serial dilution method; in short: as §1
Staphylococcus aureus [2] = experiment: Antibacterial activity against oxacillin/tetracycline-resistant Staphylococcus aureus NRS-100 after 18 hrs by two fold serial dilution method; details: NRS-100, 18 h
In short: (§2)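 Strains grown overnight at 37 °C in TSB without antibiotic. Cultures were diluted 1000-fold, grown at 37 °C for 2–3 h to A600 0.6, then diluted 1:400 in fresh TSB. Equal volumes of bacteria and two-fold serial DMSO dilutions (final 0.39–50) were mixed. A600 was read after 18 h. MIC was the lowest concentration inhibiting growth. Run in triplicate, with vancomycin and tetracycline controls.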

Staphylococcus aureus [3] = experiment: Antibacterial activity against gentamicin-resistant Staphylococcus aureus NRS-108 after 18 hrs by two fold serial dilution method; details: NRS-108, 18 h; in short: as §2
Staphylococcus aureus [4] = experiment: Antibacterial activity against aminoglycosides/tetracycline-resistant Staphylococcus aureus NRS-1 after 18 hrs by two fold serial dilution method; details: NRS-1, 18 h; in short: as §2
Staphylococcus aureus [5] = experiment: Antibacterial activity against linezolid-resistant Staphylococcus aureus NRS-271 containing phage type E-MRSA after 18 hrs by two fold serial dilution method; details: NRS-271, 18 h; in short: as §2
Staphylococcus aureus [6] = experiment: Antibacterial activity against erythromycin-resistant Staphylococcus aureus NRS-70 after 18 hrs by two fold serial dilution method; details: NRS-70, 18 h; in short: as §2

SMILES | MIC (Staphylococcus aureus [1]) [µM] | Activity (Escherichia coli) | also measured
CC(C)c1cc2c(cc1Br)[C@@]1(C)CCC[C@@](C)(C(=O)O)[C@@H]1C/C2=N\OCCCNC(=O)c1ccccc1C(F)(F)F | 7.84 to 9.8 (≈ 5 to 6.25 µg/mL) | inactive | 
CC(C)c1cc2c(cc1Br)[C@@]1(C)CCC[C@@](C)(C(=O)O)[C@@H]1C/C2=N\OCCNC(=O)c1c(F)c(F)c(F)c(F)c1F | 5.81 to 7.75 (≈ 3.75 to 5 µg/mL) | inactive | 
Cc1ccc(C(=O)NCCCO/N=C2\C[C@H]3[C@](C)(C(=O)O)CCC[C@]3(C)c3cc(Br)c(C(C)C)cc32)s1 | 6.36 to 8.48 (≈ 3.75 to 5 µg/mL) | inactive | 
CC(C)c1cc2c(cc1Br)[C@@]1(C)CCC[C@@](C)(C(=O)O)[C@@H]1C/C2=N\OCCCNC(=O)c1cccs1 | > 86.9 | inactive | 
CC(C)c1cc2c(cc1Br)[C@@]1(C)CCC[C@@](C)(C(=O)O)[C@@H]1C/C2=N\OCCNC(=O)c1cc(Br)cs1 | 5.86 to 7.81 (≈ 3.75 to 5 µg/mL) | inactive | 
CC(C)c1cc2c(cc1Br)[C@@]1(C)CCC[C@@](C)(C(=O)O)[C@@H]1C/C2=N\OCCNC(=O)C1CC1 | 57.8 to 77 (≈ 30 to 40 µg/mL) | inactive | 
CC(C)c1cc2c(cc1Br)[C@@]1(C)CCC[C@@](C)(C(=O)O)[C@@H]1C/C2=N\OCCNC(=O)c1ccccn1 | 26.9 to 35.9 (≈ 15 to 20 µg/mL) | inactive | 
CC(C)c1cc2c(cc1Br)[C@@]1(C)CCC[C@@](C)(C(=O)O)[C@@H]1C/C2=N\OCCCNC(=O)c1ccccc1F | 8.51 to 10.6 (≈ 5 to 6.25 µg/mL) | inactive | 
CC(C)c1cc2c(cc1Br)[C@@]1(C)CCC[C@@](C)(C(=O)O)[C@@H]1C/C2=N\OCCCNC(=O)c1ccccn1 | 21.9 (≈ 12.5 µg/mL) | inactive | 
CC(C)c1cc2c(cc1Br)[C@@]1(C)CCC[C@@](C)(C(=O)O)[C@@H]1C/C2=N\OCCCNC(=O)Cc1ccccc1C(F)(F)F | 7.67 (≈ 5 µg/mL) | inactive | 
CC(C)c1cc2c(cc1Br)[C@@]1(C)CCC[C@@](C)(C(=O)O)[C@@H]1C/C2=N\OCCCNC(=O)c1ccsc1 | 17.4 (≈ 10 µg/mL) | inactive | 
CC(C)c1cc2c(cc1Br)[C@@]1(C)CCC[C@@](C)(C(=O)O)[C@@H]1C/C2=N\OCCNC(=O)Cc1cccc(C(F)(F)F)c1 | 5.88 to 7.84 (≈ 3.75 to 5 µg/mL) | inactive | 
CN(C)[C@@H]1C(O)=C(C(N)=O)C(=O)[C@@]2(O)C(O)=C3C(=O)c4c(O)cccc4[C@@](C)(O)[C@H]3C[C@@H]12 [TETRACYCLINE] | < 2.16 |  | MIC (Staphylococcus aureus [2]): < 7.04 µM; MIC (Staphylococcus aureus [3]): < 7.04 µM; MIC (Staphylococcus aureus [4]): > 56.2 µM; MIC (Staphylococcus aureus [5]): < 7.04 µM; MIC (Staphylococcus aureus [6]): < 7.04 µM
CC(C)c1cc2c(cc1Br)[C@@]1(C)CCC[C@@](C)(C(=O)O)[C@@H]1C/C2=N\OCCNC(=O)c1ccccc1 | 18 to 22.5 (≈ 10 to 12.5 µg/mL) | inactive | 
CC(C)c1ccc2c(c1)CC[C@H]1[C@](C)(C(=O)O)CCC[C@]21C [DEHYDROABIETIC ACID] | 41.6 to 66.6 (≈ 12.5 to 20 µg/mL) | inactive | 
CC(=O)NCCO/N=C1\C[C@H]2[C@](C)(C(=O)O)CCC[C@]2(C)c2cc(Br)c(C(C)C)cc21 | > 101 | inactive | 
CC(C)c1cc2c(cc1Br)[C@@]1(C)CCC[C@@](C)(C(=O)O)[C@@H]1C/C2=N\OCCNC(=O)Cc1ccc(C(F)(F)F)cc1 | 5.88 to 7.84 (≈ 3.75 to 5 µg/mL) | inactive | 
CC(C)C(=O)NCCO/N=C1\C[C@H]2[C@](C)(C(=O)O)CCC[C@]2(C)c2cc(Br)c(C(C)C)cc21 | 76.7 to 95.9 (≈ 40 to 50 µg/mL) | inactive | 
CC(C)c1cc2c(cc1Br)[C@@]1(C)CCC[C@@](C)(C(=O)O)[C@@H]1C/C2=N\OCCNC(=O)c1ccc[nH]1 | 5.75 to 9.18 (≈ 3.13 to 5 µg/mL) | inactive | 
CC(C)c1cc2c(cc1Br)[C@@]1(C)CCC[C@@](C)(C(=O)O)[C@@H]1C/C2=N\OCCNC(=O)c1ccccc1F | 13.1 to 17.4 (≈ 7.5 to 10 µg/mL) | inactive | 
CC(C)c1cc2c(cc1Br)[C@@]1(C)CCC[C@@](C)(C(=O)O)[C@@H]1C/C2=N\OCCCN | > 107 | inactive | 

SMILES | MIC (Staphylococcus aureus [1]) [µM] | Activity (Escherichia coli) | also measured
CC(C)c1cc2c(cc1Br)[C@@]1(C)CCC[C@@](C)(C(=O)O)[C@@H]1C/C2=N\OCCCNC(=O)c1c(F)c(F)c(F)c(F)c1F | 5.69 to 7.58 (≈ 3.75 to 5 µg/mL) | inactive | 
CC(C)c1cc2c(cc1Br)[C@@]1(C)CCC[C@@](C)(C(=O)O)[C@@H]1C/C2=N\OCCNC(=O)Cc1ccccc1 | 17.6 (≈ 10 µg/mL) | inactive | 
COc1ccccc1C(=O)NCCO/N=C1\C[C@H]2[C@](C)(C(=O)O)CCC[C@]2(C)c2cc(Br)c(C(C)C)cc21 | 8.54 to 10.7 (≈ 5 to 6.25 µg/mL) | inactive | 
CC(C)c1cc2c(cc1Br)[C@@]1(C)CCC[C@@](C)(C(=O)O)[C@@H]1C/C2=N\OCCNC(=O)c1ccco1 | 36.7 to 45.8 (≈ 20 to 25 µg/mL) | inactive | 
CC(C)c1cc2c(cc1Br)[C@@]1(C)CCC[C@@](C)(C(=O)O)[C@@H]1C/C2=N\OCCCNC(=O)C(C)(C)C | 72.8 to 91 (≈ 40 to 50 µg/mL) | inactive | 
CC(C)c1cc2c(cc1Br)[C@@]1(C)CCC[C@@](C)(C(=O)O)[C@@H]1C/C2=N\OCCNC(=O)c1ccccc1C(F)(F)F | 10 to 20.1 (≈ 6.25 to 12.5 µg/mL) | inactive | 
CC(C)c1cc2c(cc1Br)[C@@]1(C)CCC[C@@](C)(C(=O)O)[C@@H]1C/C2=N\OCCNC(=O)Cc1ccccc1C(F)(F)F | 7.84 (≈ 5 µg/mL) | inactive | 
CC(C)c1cc2c(cc1Br)[C@@]1(C)CCC[C@@](C)(C(=O)O)[C@@H]1C/C2=N\OCCCNC(=O)C1CC1 | 56.2 to 75 (≈ 30 to 40 µg/mL) | inactive | 
CC(C)c1cc2c(cc1Br)[C@@]1(C)CCC[C@@](C)(C(=O)O)[C@@H]1C/C2=N\OCCNC(=O)c1cccs1 | > 89 | inactive | 
CCCCCC(=O)NCCO/N=C1\C[C@H]2[C@](C)(C(=O)O)CCC[C@]2(C)c2cc(Br)c(C(C)C)cc21 | 13.6 to 18.2 (≈ 7.5 to 10 µg/mL) | inactive | 
CC(C)c1cc2c(cc1Br)[C@@]1(C)CCC[C@@](C)(C(=O)O)[C@@H]1C/C2=N\OCCCNC(=O)c1cc2ccccc2[nH]1 | > 41.1 | inactive | 
COc1ccc(C(=O)NCCCO/N=C2\C[C@H]3[C@](C)(C(=O)O)CCC[C@]3(C)c3cc(Br)c(C(C)C)cc32)cc1 | 12.5 to 16.7 (≈ 7.5 to 10 µg/mL) | inactive | 
CC(C)c1cc2c(cc1Br)[C@@]1(C)CCC[C@@](C)(C(=O)O)[C@@H]1C/C2=N\OCCN | > 111 | inactive | 
COc1ccc(C(=O)NCCO/N=C2\C[C@H]3[C@](C)(C(=O)O)CCC[C@]3(C)c3cc(Br)c(C(C)C)cc32)cc1 | 25.6 to 34.2 (≈ 15 to 20 µg/mL) | inactive | 
CC(C)c1cc2c(cc1Br)[C@@]1(C)CCC[C@@](C)(C(=O)O)[C@@H]1C/C2=N\OCCCNC(=O)c1ccccc1 | 8.78 (≈ 5 µg/mL) | inactive | 
CC(C)c1cc2c(cc1Br)[C@@]1(C)CCC[C@@](C)(C(=O)O)[C@@H]1C/C2=N\OCCNC(=O)c1ccsc1 | > 89 | inactive | 
CC(C)c1cc2c(cc1Br)[C@@]1(C)CCC[C@@](C)(C(=O)O)[C@@H]1C/C2=N\OCCNC(=O)c1ccc(C(F)(F)F)cc1 | 5.02 to 8.02 (≈ 3.13 to 5 µg/mL) | inactive | 
CCc1ccc(C(=O)NCCO/N=C2\C[C@H]3[C@](C)(C(=O)O)CCC[C@]3(C)c3cc(Br)c(C(C)C)cc32)cc1 | 4.28 to 6.42 (≈ 2.5 to 3.75 µg/mL) | inactive | 
CC(C)c1cc2c(cc1Br)[C@@]1(C)CCC[C@@](C)(C(=O)O)[C@@H]1C/C2=N\OCCCNC(=O)Cc1ccccc1 | 17.1 (≈ 10 µg/mL) | inactive | 
Cc1ccc(C(=O)NCCO/N=C2\C[C@H]3[C@](C)(C(=O)O)CCC[C@]3(C)c3cc(Br)c(C(C)C)cc32)s1 | 13 to 17.4 (≈ 7.5 to 10 µg/mL) | inactive | 

— ChEMBL document CHEMBL3997768, “The synthesis and antistaphylococcal activity of dehydroabietic acid derivatives: modifications at C12 and C7” (2017)
